Assay results: ChEMBL document CHEMBL4334524, “Discovery of Highly Polar β-Homophenylalanine Derivatives as Nonsystemic Intestine-Targeted Dipeptidyl Peptidase IV Inhibitors” (J Med Chem, 2019)
Calls of active or inactive are those of the source. No cut-off for these calls is given here.

Experiments:
[1] = molecular target: Dipeptidyl peptidase 4 (Mus musculus, UniProt P28843); test: Inhibition of DPP4 in C57BL/6 mouse serum pre-incubated for 5 mins followed by Gly-Pro-7-AMC substrate addition by fluorescence based assay; type: cell-free
[2] = Solubility in pH 7.0 buffer by nephelometry; type: physicochemical
[3] = Solubility in pH 7.4 buffer by nephelometry; type: physicochemical
[4] = Efflux ratio in human Caco2 cells at 20 uM incubated for […] by LC-MS/MS analysis; type: ADME, cell-based; conditions: Caco-2
[5] = Apparent permeability from basolateral to apical side in human Caco2 cells at 20 uM incubated for […] by LC-MS/MS analysis; type: ADME, cell-based; conditions: Caco-2
[6] = Apparent permeability from apical to basolateral side in human Caco2 cells at 20 uM incubated for […] by LC-MS/MS analysis; type: ADME, cell-based; conditions: Caco-2
[7] = Solubility in pH 6.8 buffer by nephelometry; type: physicochemical
[8] = Stability in human intestinal S9 fractions assessed as phase I and phase II enzymes-mediated generation of systemic metabolites at 0.1 uM incubated at 37 degC for 10 mins by LC-MS/MS analysis; type: ADME, subcellular, Intestine, S9 fraction; conditions: s9, 10 min
[9] = Stability in mouse intestinal S9 fractions assessed as phase I and phase II enzymes-mediated generation of systemic metabolites at 0.1 uM incubated at 37 degC for 10 mins by LC-MS/MS analysis; type: ADME, subcellular, Intestine, S9 fraction; conditions: s9, 10 min
[10] = system: Hepatocyte; test: Cytotoxicity in mouse primary hepatocytes assessed as reduction in cell viability up to 200 uM incubated for 24 hrs by MTT assay; type: cell-based
[11] = system: HEK293; test: Cytotoxicity in HEK293 cells assessed as reduction in cell viability up to 200 uM incubated for 24 hrs by MTT assay; type: cell-based; conditions: human, hek293, 24 h
[12] = Selectivity index, ratio of IC50 for recombinant human DPP8 to IC50 for inhibition of DPP4 in C57BL/6 mouse serum
[13] = system: Mus musculus; test: Inhibition of jejunum DPP4 in BALB/c mouse at 30 mg/kg, po after 8 hrs using Gly-Pro-7-AMC substrate by fluorescence based assay; type: functional, organism-based
How it was run: (§1)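 Mice were dosed orally at 30 mg/kg and intestinal DPPIV activity was measured 8 h later in three intestinal segments. Activity is expressed relative to a vehicle control group, with n = 6 per group. Data are mean ± SEM, compared with control by Student's t-test.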

[14] = Toxicity in ICR mouse assessed as effect on clinical parameters at 1000 mg/kg, po administered as single dose after 4 days; conditions: in vivo, 96 h
[15] = Toxicity in ICR mouse assessed as mouse survival at 1000 mg/kg, po administered as single dose after 4 days; conditions: in vivo, 96 h
[16] = Toxicity in ICR mouse assessed as effect on body weight at 1000 mg/kg, po administered as single dose after 4 days; conditions: in vivo, 96 h
[17] = Toxicity in ICR mouse assessed as effect on behavioral parameters at 1000 mg/kg, po administered as single dose after 4 days; conditions: in vivo, 96 h
[18] = system: Mus musculus; test: Inhibition of colon DPP4 in BALB/c mouse at 30 mg/kg, po after 8 hrs using Gly-Pro-7-AMC substrate by fluorescence based assay; type: functional, organism-based; how it was run: as §1
[19] = system: Mus musculus; test: Inhibition of ileum DPP4 in BALB/c mouse at 30 mg/kg, po after 8 hrs using Gly-Pro-7-AMC substrate by fluorescence based assay; type: functional, organism-based; how it was run: as §1
[20] = system: HepG2; test: Cytotoxicity in human HepG2 cells assessed as reduction in cell viability up to 200 uM incubated for 24 hrs by MTT assay; type: cell-based; conditions: hepg2, 24 h
[21] = Selectivity index, ratio of IC50 for recombinant human DPP9 to IC50 for inhibition of DPP4 in C57BL/6 mouse serum

Dipeptidyl peptidase 4, sequence (P28843 whole entry): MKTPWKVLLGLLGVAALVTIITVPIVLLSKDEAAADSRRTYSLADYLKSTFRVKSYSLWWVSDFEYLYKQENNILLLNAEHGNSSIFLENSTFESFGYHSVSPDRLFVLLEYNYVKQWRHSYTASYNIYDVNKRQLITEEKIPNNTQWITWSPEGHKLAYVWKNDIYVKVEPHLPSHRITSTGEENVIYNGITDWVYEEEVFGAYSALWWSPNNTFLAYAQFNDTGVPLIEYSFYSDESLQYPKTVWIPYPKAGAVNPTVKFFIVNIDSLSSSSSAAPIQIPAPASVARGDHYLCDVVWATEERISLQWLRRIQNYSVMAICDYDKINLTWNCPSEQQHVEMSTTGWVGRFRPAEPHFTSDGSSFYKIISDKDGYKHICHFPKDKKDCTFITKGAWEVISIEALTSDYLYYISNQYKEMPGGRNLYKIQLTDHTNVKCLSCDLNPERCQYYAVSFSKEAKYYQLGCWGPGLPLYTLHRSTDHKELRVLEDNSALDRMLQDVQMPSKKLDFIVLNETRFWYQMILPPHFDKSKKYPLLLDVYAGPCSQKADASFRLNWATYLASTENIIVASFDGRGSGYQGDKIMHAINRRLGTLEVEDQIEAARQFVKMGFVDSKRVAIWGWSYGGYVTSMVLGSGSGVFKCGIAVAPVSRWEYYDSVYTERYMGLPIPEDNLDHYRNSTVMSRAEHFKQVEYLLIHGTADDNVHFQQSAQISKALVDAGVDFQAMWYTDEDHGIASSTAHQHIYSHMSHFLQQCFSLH

| Compound | IC50 [1] | solubility kinetic [2] | solubility kinetic [3] | efflux ratio at […], 20 µM [4] | Papp B→A at […], 20 µM [5] | Papp A→B at […], 20 µM [6] | solubility kinetic [7] | Stability [8] | Stability [9] | also measured |
| --- | --- | --- | --- | --- | --- | --- | --- | --- | --- | --- |
| N[C@@H](CC(=O)NC1(c2nc3ccc(OCCCCCCCCCCCC(=O)NC[C@H](O)[C@@H](O)[C@@H](O)[C@H](O)CO)cc3s2)CCS(=O)(=O)CC1)Cc1cc(F)c(F)cc1F | 168 nM | – | – | – | – | – | – | – | – | – |
| N[C@@H](CC(=O)NC1(c2nc3ccc(OCCCCCC(=O)NCCS(=O)(=O)O)cc3s2)CCS(=O)(=O)CC1)Cc1cc(F)c(F)cc1F.O=C(O)C(F)(F)F | 2 nM | > 50 µM | > 50 µM | 295 | 0.59 ×10⁻⁶ cm/s | 0.002 ×10⁻⁶ cm/s | 20 to 50 µM | – | – | – |
| C[N+](C)(C)CCNC(=O)CCCCCCCCCCCOc1ccc2nc(C3(NC(=O)C[C@H](N)Cc4cc(F)c(F)cc4F)CCS(=O)(=O)CC3)sc2c1 | 116 nM | – | – | – | – | – | – | – | – | – |
| O=c1ccc2ccc(O)cc2o1 [UMBELLIFERONE] | – | – | – | – | – | – | – | Unstable | Unstable | – |
| N[C@@H](CC(=O)NC1(c2nc3ccc(OCCCCCCCCCCCC(=O)NCCS(=O)(=O)O)cc3s2)CCS(=O)(=O)CC1)Cc1cc(F)c(F)cc1F | 81.8 nM | – | – | – | – | – | – | – | – | – |
| N[C@@H](CC(=O)NC1(c2nc3ccc(OCC(=O)NCCS(=O)(=O)O)cc3s2)CCS(=O)(=O)CC1)Cc1cc(F)c(F)cc1F.O=C(O)C(F)(F)F | 1.1 nM | > 50 µM | > 50 µM | 0.3 | 0.01 ×10⁻⁶ cm/s | 0.04 ×10⁻⁶ cm/s | > 50 µM | Stable | Stable | Activity [10]: Non-Toxic; Activity [11]: Non-Toxic; Ratio IC50 [12]: > 2000; inhibition [13]: Active; Activity [14]: Non-Toxic; Activity [15]: Non-Toxic; Activity [16]: Non-Toxic; Activity [17]: Non-Toxic; inhibition [18]: Active; inhibition [19]: Active; Activity [20]: Non-Toxic; Ratio IC50 [21]: > 2000 |
| N[C@@H](CC(=O)NC1(c2nc3ccc(OCC(=O)NC[C@H](O)[C@@H](O)[C@@H](O)[C@H](O)CO)cc3s2)CCS(=O)(=O)CC1)Cc1cc(F)c(F)cc1F.O=C(O)C(F)(F)F | 2.2 nM | > 50 µM | > 50 µM | 0.05 | 0.001 ×10⁻⁶ cm/s | 0.02 ×10⁻⁶ cm/s | > 50 µM | – | – | – |
| C[N+](C)(C)CCNC(=O)COc1ccc2nc(C3(NC(=O)C[C@H](N)Cc4cc(F)c(F)cc4F)CCS(=O)(=O)CC3)sc2c1.O=C(O)C(F)(F)F.O=C([O-])C(F)(F)F | 1.4 nM | > 50 µM | > 50 µM | 0.2 | 0.004 ×10⁻⁶ cm/s | 0.02 ×10⁻⁶ cm/s | > 50 µM | Stable | Stable | inhibition [13]: Active; inhibition [18]: Active; inhibition [19]: Active |
| N[C@@H](CC(=O)NC1(c2nc3ccc(OCCCCCC(=O)NC[C@H](O)[C@@H](O)[C@@H](O)[C@H](O)CO)cc3s2)CCS(=O)(=O)CC1)Cc1cc(F)c(F)cc1F.O=C(O)C(F)(F)F | 3.5 nM | 20 to 50 µM | 20 to 50 µM | 13 | 0.27 ×10⁻⁶ cm/s | 0.02 ×10⁻⁶ cm/s | > 50 µM | – | – | – |
| C[N+](C)(C)CCNC(=O)CCCCCOc1ccc2nc(C3(NC(=O)C[C@H](N)Cc4cc(F)c(F)cc4F)CCS(=O)(=O)CC3)sc2c1.O=C(O)C(F)(F)F.O=C([O-])C(F)(F)F | 3 nM | > 50 µM | > 50 µM | 6 | 0.11 ×10⁻⁶ cm/s | 0.02 ×10⁻⁶ cm/s | > 50 µM | – | – | – |
| C[C@]12CC[C@H]3[C@@H](CCC4=CC(=O)CC[C@@]43C)[C@@H]1CC[C@@H]2O [TESTOSTERONE] | – | – | – | – | – | – | – | Unstable | Unstable | – |
| N[C@@H](CC(=O)N1CCn2c(nnc2C(F)(F)F)C1)Cc1cc(F)c(F)cc1F [SITAGLIPTIN] | – | – | – | – | 12.2 ×10⁻⁶ cm/s | 0.25 ×10⁻⁶ cm/s | – | – | – | inhibition [13]: Active; inhibition [18]: Active; inhibition [19]: Active |
